Columns and labels:
Homo sapiens [1] = species: Homo sapiens; experiment: Selectivity index, ratio of Ki for human recombinant MAOA to Ki for human recombinant MAOB
Procedure, shortened: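 Ki values derived from IC50s by the Cheng–Prusoff equation. MAO-A used [S] 45 µM and Km 16.1 µM; MAO-B used [S] 30 µM and Km 22.7 µM. Index is Ki(MAO-A)/Ki(MAO-B).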

Homo sapiens [2] = species: Homo sapiens; experiment: Selectivity index, ratio of IC50 for human recombinant MAOA to IC50 for human recombinant MAOB
Procedure, shortened: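 Ratio of IC50 for MAO-A to IC50 for MAO-B. Both IC50s from the kynuramine fluorescence assay: MAO-A with 45 µM kynuramine, MAO-B with 30 µM. Each run in triplicate.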

[3] = target: T1, Amine oxidase [flavin-containing] B (Homo sapiens, UniProt P27338); experiment: Inhibition of human recombinant MAOB expressed in insect cell microsomes using kynuramine as substrate after 20 mins by fluorescence spectrophotometric analysis; parameters: species or system Microsome
T1 sequence (P27338 whole entry): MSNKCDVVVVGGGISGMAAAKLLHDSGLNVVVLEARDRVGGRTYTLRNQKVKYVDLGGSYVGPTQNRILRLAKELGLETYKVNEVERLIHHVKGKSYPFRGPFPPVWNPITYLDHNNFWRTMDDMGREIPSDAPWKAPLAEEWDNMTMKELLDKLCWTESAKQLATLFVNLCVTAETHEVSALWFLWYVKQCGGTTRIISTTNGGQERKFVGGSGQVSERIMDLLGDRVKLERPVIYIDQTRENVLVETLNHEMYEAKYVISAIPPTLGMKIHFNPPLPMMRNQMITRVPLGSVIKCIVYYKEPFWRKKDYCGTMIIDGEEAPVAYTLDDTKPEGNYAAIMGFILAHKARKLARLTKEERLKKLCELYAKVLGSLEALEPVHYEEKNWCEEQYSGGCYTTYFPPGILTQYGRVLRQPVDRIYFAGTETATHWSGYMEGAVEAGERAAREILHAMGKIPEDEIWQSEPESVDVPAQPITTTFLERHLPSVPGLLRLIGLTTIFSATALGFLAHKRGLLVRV

[4] = target: T2, Amine oxidase [flavin-containing] A (Homo sapiens, UniProt P21397); experiment: Inhibition of human recombinant MAOA expressed in insect cell microsomes using kynuramine as substrate after 20 mins by fluorescence spectrophotometric analysis; parameters: species or system Microsome
T2 sequence (P21397 whole entry): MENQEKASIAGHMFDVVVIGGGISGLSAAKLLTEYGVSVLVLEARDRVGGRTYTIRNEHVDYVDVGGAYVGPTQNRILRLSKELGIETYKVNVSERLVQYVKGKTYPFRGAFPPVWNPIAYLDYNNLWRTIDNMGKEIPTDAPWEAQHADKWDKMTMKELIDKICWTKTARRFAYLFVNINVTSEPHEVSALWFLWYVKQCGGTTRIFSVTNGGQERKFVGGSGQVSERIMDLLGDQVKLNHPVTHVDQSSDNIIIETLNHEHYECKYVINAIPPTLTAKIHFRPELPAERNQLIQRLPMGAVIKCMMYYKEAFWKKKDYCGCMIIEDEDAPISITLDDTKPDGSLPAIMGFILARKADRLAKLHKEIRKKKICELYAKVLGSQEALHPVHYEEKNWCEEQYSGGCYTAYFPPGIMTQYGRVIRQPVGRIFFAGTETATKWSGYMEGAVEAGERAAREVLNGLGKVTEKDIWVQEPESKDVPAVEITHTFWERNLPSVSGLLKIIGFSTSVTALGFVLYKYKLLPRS
Procedure, shortened: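 Recombinant human MAO-A at 0.0075 mg protein/mL, started with enzyme, in 100 mM potassium phosphate pH 7.4 made isotonic with KCl, 4% DMSO. Inhibitor 0.003–100 µM, kynuramine 45 µM final. 20 min at 37 °C, stopped with NaOH. 4-Hydroxyquinoline read by fluorescence against a calibration curve. IC50 from one-site competition fit, triplicate, mean ± SD.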

[5] = target: T2, Amine oxidase [flavin-containing] A; experiment: Ratio of compound IC50 to clorgyline IC50 for human recombinant MAOA
[6] = target: T1, Amine oxidase [flavin-containing] B; experiment: Reversible inhibition of human recombinant MAOB expressed in insect cell microsomes using kynuramine as substrate assessed as residual activity at 100 times IC50 preincubated for 30 mins followed by 100 fold dilution measured after 20 mins by fluorescence spectrophotometric analysis relative to control; parameters: species or system Microsome
Procedure, shortened: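 Recombinant human MAO-B (0.75 mg/ml) preincubated 30 min at 37 °C with inhibitor at 0, 10 or 100 × IC50 in pH 7.4 isotonic potassium phosphate with 4% DMSO. Diluted 100-fold with kynuramine to 30 µM substrate and 0.0075 mg/mL enzyme. Then 20 min at 37 °C. Residual 4-hydroxyquinoline formation measured by fluorescence, relative to no-inhibitor control. (R)-deprenyl at 10 × IC50 run as comparator.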

Row | Compound | Ratio Ki (Homo sapiens [1]) | Ratio IC50 (Homo sapiens [2]) | IC50 [3] [µM] | IC50 [4] [µM] | Ratio IC50 [5] | Activity [6] [%]
1 | N#Cc1ccc(SC2CCCCC2)cc1 | 1.3 | 2.1 | 4.77 | 9.87 |  | 
2 | N#Cc1ccc(SCc2ccc(Cl)cc2)cc1 | 23 | 38 | 0.531 | 20.3 |  | 
3 | N#Cc1ccc(Sc2ccc(Cl)cc2)cc1C#N | 59.6 | 97 | 0.114 | 11.1 |  | 
4 | N#Cc1ccc(SCc2ccccc2)cc1C#N | 33 | 54 | 0.167 | 9.02 |  | 
5 | N#Cc1ccc(SCc2ccc(Cl)cc2)cc1C#N | 27 | 45 | 0.014 | 0.623 | 240 | 
6 | N#Cc1ccc(Sc2ccccc2)cc1 | 2 | 3.3 | 11.2 | 36.9 |  | 
7 | N#Cc1ccc(SCCc2ccccc2)cc1 | 18 | 30 | 1.81 | 54.3 |  | 
8 | N#Cc1ccc(SCCc2ccccc2)cc1C#N | 35.5 | 58 | 0.124 | 7.19 |  | 
9 | N#Cc1ccc(SC2CCCCC2)cc1C#N | 16.3 | 27 | 0.223 | 5.96 |  | 
10 | N#Cc1ccc(SCc2ccc(Br)cc2)cc1 | 163 | 267 | 0.484 | 129 |  | 
11 | COc1ccc(CSc2ccc(C#N)cc2)cc1 | 4 | 6.5 | 0.861 | 5.59 |  | 
12 | N#Cc1ccc(SCc2ccc(F)cc2)cc1 | 75 | 122 | 0.449 | 54.7 |  | 
13 | COc1ccc(CSc2ccc(C#N)c(C#N)c2)cc1 | 1180 | 1920 | 0.067 | 129 |  | 
14 | N#Cc1ccc(SC2CCCC2)cc1C#N | 1.9 | 3.1 | 0.887 | 2.78 |  | 
15 | N#Cc1ccc(Sc2ccc(Br)cc2)cc1 | 8.2 | 13 | 0.637 | 8.52 |  | 
16 | N#Cc1ccc(SCc2ccc(F)cc2)cc1C#N | 38 | 62 | 0.034 | 2.1 |  | 
17 | N#Cc1ccc(Sc2ccc(Br)cc2)cc1C#N | 147 | 240 | 0.079 | 19 |  | 
18 | N#Cc1ccc(Sc2ccc(Cl)cc2)cc1 | 2.6 | 4.3 | 4.28 | 18.2 |  | 
19 | N#Cc1ccc(OCc2ccccc2)cc1C#N |  | 227 |  |  |  | 
20 | N#Cc1ccc(SCc2ccccc2)cc1 | 16 | 27 | 1.58 | 42.4 |  | 
21 | N#Cc1ccc(OCc2ccc(Br)cc2)cc1C#N |  | 134 |  |  |  | 
22 | N#Cc1ccc(OCc2ccccc2)cc1 |  | 41 |  |  |  | 
23 | CC(C)CCSc1ccc(C#N)c(C#N)c1 | 3.7 | 6 | 0.242 | 1.45 |  | 
24 | N#Cc1ccc(SCc2ccc(Br)cc2)cc1C#N | 5330 | 8720 | 0.025 | 218 |  | 48
25 | N#Cc1ccc(Sc2ccccc2)cc1C#N | 1 | 1.7 | 2.13 | 3.58 |  | 
